Measurements from ChEMBL document CHEMBL1138880, “Synthesis of DNA-directed pyrrolidinyl and piperidinyl confined alkylating chloroalkylaminoanthraquinones: potential for development of tumor-selective N-oxides” (J Med Chem, 2006).
Activity calls are given as the source filed them. No cut-off for these calls is given here.

What was measured:
Nucleic Acid [1] = experiment: Ability to interstand cross-link DNA by agarose gel cross-link assay; assay type: nucleic-acid assay
In short: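 Linearised, 5′-end 32P-labelled pBR322 DNA (~100 ng) incubated with drug (0.01-10 µM final) in TEOA buffer at 37 °C for 1 h, then stopped. DNA was precipitated, heat-denatured in strand separation buffer (95 °C, 2 min), run on 0.8% agarose at 40 V overnight and autoradiographed. Cross-linked DNA was quantified by densitometry as the mean of three replicates.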

A2780 [2] = experiment: Inhibition of A2780 cell growth; assay type: functional, cell-based; conditions: Homo sapiens
A2780 [3] = experiment: Inhibition of cisplatin-resistant A2780 cell growth; assay type: functional, cell-based; conditions: Homo sapiens
A2780 [4] = experiment: Inhibition of Doxorubicin-resistant A2780 cell growth; assay type: functional, cell-based; conditions: Homo sapiens
A2780 [5] = experiment: Resistance factor, IC50 for A2780/cp70 cells/ IC50 for A2780 cells; assay type: functional, Homo sapiens
Nucleic Acid [6] = experiment: Alkylation of DNA at 10 uM after 24 hrs by Taq polymerase stop assay; assay type: nucleic-acid assay
In short: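 Linearised pBR322 was treated with drug for 24 h; the screening range was 1 nM-10 µM. Treated DNA was extended with labelled SRM primer and Taq polymerase over 30 cycles (95 °C 1 min, 58 °C 1 min, 74 °C). Products were run on a denaturing gel in TBE at 55 °C with mechlorethamine and untreated DNA, then autoradiographed to map guanine alkylation sites.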

A2780 [7] = experiment: Resistance factor, IC50 for A2780 AD cells/ IC50 for A2780 cells; assay type: functional, Homo sapiens
[8] = system: Panel NCI-60 (60 carcinoma cell lines); experiment: Cytotoxicity against NCI60 cell line; assay type: functional; conditions: Homo sapiens
Nucleic Acid [9] = experiment: Induction of DNA unwinding by agarose gel based supercoiled plasmid pBR322 DNA mobility assay; assay type: nucleic-acid assay
In short: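 Circular supercoiled pBR322 (250 ng) with compound in reaction buffer (Tris-HCl pH 7.9, NaCl, KCl, MgCl2, EDTA, BSA, ATP), 30 °C for 15 min; stopped, run on 0.8% agarose in 1× TAE at 100 V for 3 h, EtBr-stained 30 min, visualized under UV.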

Nucleic Acid [10] = experiment: Ability to interstand cross-link DNA upto 100 uM by agarose gel cross-link assay; assay type: nucleic-acid assay
In short: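 Agarose gel interstrand cross-link assay on linearised, 5′-end 32P-labelled pBR322 in TEOA buffer at 37 °C. Drug was tested across concentrations up to 100 µM and times up to 24 h. DNA was strand-separated at 95 °C, then run on 0.8% agarose and autoradiographed.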

| IC50 (A2780 [2]) [µM] | IC50 (A2780 [3]) [µM] | IC50 (A2780 [4]) [µM] | Activity (Nucleic Acid [9]) | SMILES | Activity (Nucleic Acid [1]) | Ratio IC50 (A2780 [5]) | Activity (Nucleic Acid [6]) | Ratio IC50 (A2780 [7]) | GI50 [8] [µM] | Activity (Nucleic Acid [10]) |
| --- | --- | --- | --- | --- | --- | --- | --- | --- | --- | --- |
| > 1 | > 1 | > 1 |  | O=C1c2ccccc2C(=O)c2c(NCCN3CCCC3CO)cccc21 (stereo not drawn) |  |  |  |  |  |  |
| 0.576 | 0.535 | 0.426 |  | CN(C)CCNc1ccc(NCCN2CCC(Cl)CC2)c2c1C(=O)c1c(O)ccc(O)c1C2=O |  | 0.9 | inactive | 0.7 |  |  |
| > 1 | > 1 | > 1 |  | O=C1c2c(O)ccc(O)c2C(=O)c2c(NCCN3CCCCC3)ccc(NCCN3CCCCC3)c21 |  |  |  |  |  |  |
| 0.009 | 0.063 | 0.075 |  | CN(C)CCNc1ccc(NCCN2CCCC(Cl)C2)c2c1C(=O)c1c(O)ccc(O)c1C2=O (stereo not drawn) |  | 7 |  | 8.3 | 0.182 |  |
| 0.029 | 0.079 | 0.292 |  | CN(C)CCNc1ccc(NCCN2CCCC2CCl)c2c1C(=O)c1c(O)ccc(O)c1C2=O (stereo not drawn) |  | 2.7 |  | 10.1 | 0.096 |  |
| > 1 | > 1 | > 1 | inactive | O=C1c2c(O)ccc(O)c2C(=O)c2c(NCC[N+]3([O-])CCCCC3CCl)ccc(NCC[N+]3([O-])CCCCC3CCl)c21 (stereo not drawn) |  |  |  |  |  |  |
| 0.74 | > 0.59 | > 1 |  | O=C1c2c(O)ccc(O)c2C(=O)c2c(NCCN3CCCCC3CO)ccc(NCCN3CCCCC3CO)c21 (stereo not drawn) |  | 0.9 |  |  |  |  |
| 0.04 | 0.069 | 0.091 |  | CN(C)CCNc1ccc(NCCN2CCCCC2CCl)c2c1C(=O)c1c(O)ccc(O)c1C2=O (stereo not drawn) |  | 1.7 |  | 2.3 |  |  |
| 0.0075 | 0.003 | 0.061 |  | COc1cccc2c1C(=O)c1c(O)c3c(c(O)c1C2=O)C[C@@](O)(C(=O)CO)C[C@@H]3O[C@H]1C[C@H](N)[C@H](O)[C@H](C)O1 [DOXORUBICIN] |  | 0.4 |  | 8.1 |  |  |
| > 1 | > 1 | > 1 |  | O=C1c2ccccc2C(=O)c2c(NCCN3CCCC3CCl)cccc21 (stereo not drawn) |  |  |  |  |  |  |
| 0.07 | 0.07 | > 1 |  | O=C1c2c(O)ccc(O)c2C(=O)c2c(NCCN3CCCC(CO)C3)ccc(NCCN3CCCC(CO)C3)c21 (stereo not drawn) |  | 1 |  |  |  |  |
| 0.068 | 0.096 | 0.342 |  | CN(C)CCNc1ccc(NCCN2CCC(Cl)C2)c2c1C(=O)c1c(O)ccc(O)c1C2=O (stereo not drawn) |  | 1.4 |  | 5 |  |  |

| SMILES | IC50 (A2780 [2]) [µM] | IC50 (A2780 [3]) [µM] | IC50 (A2780 [4]) [µM] | Activity (Nucleic Acid [9]) | Activity (Nucleic Acid [1]) | Ratio IC50 (A2780 [5]) | Activity (Nucleic Acid [6]) | Ratio IC50 (A2780 [7]) | GI50 [8] [µM] | Activity (Nucleic Acid [10]) |
| --- | --- | --- | --- | --- | --- | --- | --- | --- | --- | --- |
| O=C1c2c(O)ccc(O)c2C(=O)c2c(NCCN3CCCCC3CCl)ccc(NCCN3CCCCC3CCl)c21 (stereo not drawn) | 0.178 | > 1 | > 1 |  | Time-dependent effect |  |  |  |  |  |
| O=C1c2c(O)ccc(O)c2C(=O)c2c(NCCN3CCCC(CCl)C3)ccc(NCCN3CCCC(CCl)C3)c21 (stereo not drawn) | > 1 | > 1 | > 1 |  |  |  | inactive |  |  | inactive |
| CN(C)CCNc1ccc(NCCN2C(CCl)CCCC2CCl)c2c1C(=O)c1c(O)ccc(O)c1C2=O (stereo not drawn) | 0.024 | 0.357 | 0.106 |  |  | 14.9 |  | 4.4 |  |  |
